Assay [1] addresses T1, 72 kDa type IV collagenase (Homo sapiens, UniProt P08253). In words: Inhibition of MMP2 at 50 uM.
Target sequence in this assay (P08253 110-660 limits assumed): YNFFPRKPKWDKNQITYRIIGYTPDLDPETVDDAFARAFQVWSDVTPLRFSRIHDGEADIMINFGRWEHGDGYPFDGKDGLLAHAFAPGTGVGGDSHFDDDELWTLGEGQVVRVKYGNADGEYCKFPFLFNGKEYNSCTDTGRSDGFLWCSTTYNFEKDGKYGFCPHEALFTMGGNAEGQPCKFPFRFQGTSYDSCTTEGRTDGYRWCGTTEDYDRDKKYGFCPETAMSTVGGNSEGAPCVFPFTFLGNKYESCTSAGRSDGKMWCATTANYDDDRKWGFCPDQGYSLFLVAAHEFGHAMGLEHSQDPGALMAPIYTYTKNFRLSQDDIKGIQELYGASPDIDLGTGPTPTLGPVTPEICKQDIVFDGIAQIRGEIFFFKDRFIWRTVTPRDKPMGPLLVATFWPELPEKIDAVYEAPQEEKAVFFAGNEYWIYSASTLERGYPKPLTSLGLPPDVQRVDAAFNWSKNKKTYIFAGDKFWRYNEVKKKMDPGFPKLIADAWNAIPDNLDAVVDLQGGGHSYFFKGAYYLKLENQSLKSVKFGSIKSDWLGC
In assay [2] the target is T1, 72 kDa type IV collagenase. In words: Inhibition of MMP2 at 5 uM.
Target sequence in this assay (P08253 110-660 limits assumed): as above
The next assay relates to DU-145. In words: Cytotoxicity against human DU145 cells assessed as reduction of cell viability after 48 hrs by MTS assay. Conditions: for IC50: DU-145, 48 h. The class given is functional, cell-based. In short, it runs like this: (§1)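 IC50 from cell viability read by MTS assay run to the manufacturer's protocol, after 48 h exposure to compound. Each value is the mean of three determinations, deviating <10% from the mean.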

In a further assay the test system is MDA-MB-435. In words: Cytotoxicity against human MDA-MB-435 cells assessed as reduction of cell viability after 48 hrs by MTS assay. The class given is functional, cell-based. Conditions: MDA-MB-435, 48 h. The procedure, abridged:
as §1
In general terms: Tetrazolium assays rely on reduction of a dye to a coloured formazan, in cell work by metabolically active cells.

The test system of assay [3] is RPMI-8226. In words: Cytotoxicity against human RPMI8226 cells assessed as reduction of cell viability at 1 uM after 48 hrs by MTS assay. Format: functional, cell-based. In short, it runs like this: (§2)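 Multiple myeloma cells were exposed to compound at a single concentration for 48 h, alongside a DMSO vehicle control. Viability was then read by MTS assay. Each value is the mean of three determinations, deviating <10% from the mean.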

The next assay deals with A2058. Kind of assay: Cytotoxicity against human A2058 cells assessed as reduction of cell viability after 48 hrs by MTS assay. Format: functional, cell-based. Conditions: A2058, 48 h. The procedure, abridged: as §1
Assay [4] deals with RPMI-8226. Kind of assay: Cytotoxicity against human RPMI8226 cells assessed as reduction of cell viability at 10 uM after 48 hrs by MTS assay. Format: functional, cell-based. The procedure, abridged: as §2
The subject of assay [5] is KMS-11. In words: Cytotoxicity against human KMS11 cells assessed as reduction of cell viability at 10 uM after 48 hrs by MTS assay. The class given is functional, cell-based. The procedure, abridged:
as §2

The test system of assay [6] is KMS-11. Kind of assay: Cytotoxicity against human KMS11 cells assessed as reduction of cell viability at 1 uM after 48 hrs by MTS assay. Format: functional, cell-based. In short, it runs like this: as §2
Assay [7] has as its system U-266. Kind of assay: Cytotoxicity against human U266 cells assessed as reduction of cell viability at 10 uM after 48 hrs by MTS assay. Format: functional, cell-based. The procedure, abridged:
as §2

Assay [8] has as its system U-266. Kind of assay: Cytotoxicity against human U266 cells assessed as reduction of cell viability at 1 uM after 48 hrs by MTS assay. Format: functional, cell-based. The procedure, abridged: as §2
Assay [9] concerns the target T1, 72 kDa type IV collagenase. Kind of assay: Inhibition of MMP2.
Target sequence in this assay (P08253 whole entry): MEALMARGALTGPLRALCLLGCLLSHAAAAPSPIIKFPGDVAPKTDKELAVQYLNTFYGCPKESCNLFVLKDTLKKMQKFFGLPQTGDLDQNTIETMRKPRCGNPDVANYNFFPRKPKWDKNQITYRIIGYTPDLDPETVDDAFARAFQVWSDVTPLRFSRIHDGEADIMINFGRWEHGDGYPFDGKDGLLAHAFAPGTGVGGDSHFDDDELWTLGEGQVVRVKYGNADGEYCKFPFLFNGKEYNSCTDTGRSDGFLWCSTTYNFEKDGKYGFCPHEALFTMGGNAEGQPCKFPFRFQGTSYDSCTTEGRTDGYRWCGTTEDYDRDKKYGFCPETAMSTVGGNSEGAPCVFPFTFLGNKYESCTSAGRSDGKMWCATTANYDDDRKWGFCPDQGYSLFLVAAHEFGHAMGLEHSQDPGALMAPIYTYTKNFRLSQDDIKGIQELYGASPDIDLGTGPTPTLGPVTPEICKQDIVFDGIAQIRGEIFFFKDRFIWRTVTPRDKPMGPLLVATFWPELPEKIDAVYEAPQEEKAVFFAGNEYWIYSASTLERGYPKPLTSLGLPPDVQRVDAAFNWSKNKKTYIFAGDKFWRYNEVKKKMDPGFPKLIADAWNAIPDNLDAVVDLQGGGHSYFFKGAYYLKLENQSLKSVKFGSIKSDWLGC

A word on the inhibition: it is the change of the read-out against control, counted positive when it falls. Read a high inhibition as a strong effect. One may read the IC50 as the concentration that inhibits the measured activity by half.

Each structure is given as a SMILES string. Calls of active or inactive are those of the source. The calls are words filed in the database; no cut-off is given here.

Regarding `NC1=NC2C=CC=NC(c3ccc(Cl)cc3)=C2N1` (stereo not drawn), the values for the inhibition in [1] and in [2] were 54% and 27%, respectively. Moreover, the Activity entry with DU-145 was “Dose-dependent effect”. For the same compound, the IC50 in the assay on DU-145 amounted to 6.2 µM; in the assay on MDA-MB-435, 3.6 µM; in the assay with A2058, 5.1 µM. In addition, the outcome in the assay on RPMI-8226 [3], in the assay with RPMI-8226 [4], in the assay on KMS-11 [5], in the assay on KMS-11 [6], in the assay on U-266 [7] and in the assay on U-266 [8] was Active.
As to `CC(C)c1nccc2nc(N)[nH]c12`, the inhibition in assay [1] was found to be 17%; in [2] it was 25%.
In the case of `Nc1nc2ccnc(-c3cccc4ccccc34)c2[nH]1`, the inhibition in assay [2] was 20%.
As to `NC1=NC2C=CC=NC(C3CCCCC3)=C2N1` (stereo not drawn), the inhibition in assay [1] stood at 53%; in [2] it was 23%. The Activity entry in the assay on DU-145 is “Dose-dependent effect”. Also, the IC50 in the assay with DU-145 worked out at 5 µM; in the assay on MDA-MB-435, 3.4 µM; with A2058 it was 4.5 µM. In addition, the outcome in the assay with RPMI-8226 [3], with RPMI-8226 [4], in the assay on KMS-11 [5], in the assay on KMS-11 [6], with U-266 [7] and with U-266 [8] was Active.
For the compound `CC(C)Cc1nccc2nc(N)[nH]c12`, the figures for the inhibition in assay [1] and in assay [2] were 22% and 31%, respectively.
Consider `Nc1nc2ccnc(C3CCCCC3)c2[nH]1`, for which the inhibition came to 40% in assay [1] and 9% in assay [2].
For `CC(C)CC1=C2NC(N)=NC2C=CC=N1` (stereo not drawn), the inhibition in assay [1] is 60%; in assay [2], 27%. Further, the Activity entry in the assay on DU-145 was “Dose-dependent effect”. The IC50 in the assay on DU-145 turned out to be 4.3 µM; in the assay with MDA-MB-435, 2.9 µM; with A2058 it was 4.1 µM. The result in the assay with RPMI-8226 [3], in the assay on RPMI-8226 [4], in the assay with KMS-11 [5], in the assay with KMS-11 [6], in the assay on U-266 [7] and in the assay on U-266 [8] was Active.
`Nc1nc2c(-c3cc(Br)c(Br)[nH]3)nccc2[nH]1` [AGELADINE A] came in with an IC50 in assay [9] of 1.7 µM.
For `Nc1nc2ccnc(-c3c[nH]c4ccccc34)c2[nH]1`, the inhibition in assay [1] is 26%; in assay [2] it was 25%.
On to `CC(C)C1=C2NC(N)=NC2C=CC=N1` (stereo not drawn), for which the figures for the inhibition in [1] and in assay [2] were 52% and 28%, respectively. Moreover, in the assay with DU-145, the Activity entry is “Dose-dependent effect”. In addition, the IC50 with DU-145 came out at 7.5 µM; with MDA-MB-435, 6.7 µM; in the assay with A2058, 9.5 µM. Besides, the outcome in the assay with RPMI-8226 [3], in the assay with RPMI-8226 [4], in the assay on KMS-11 [5], in the assay with KMS-11 [6], with U-266 [7] and with U-266 [8] was Active.

Values taken from ChEMBL document CHEMBL1153166, “Synthesis and anticancer activities of ageladine A and structural analogs” (Bioorg Med Chem Lett, 2010).
